Active and inactive are the calls of the source. No cut-off for these calls is given here.
Key:
Monoglyceride lipase = molecular target: T1, Monoglyceride lipase (Rattus norvegicus, UniProt Q8R431); assay: Inhibition of MAGL in Wistar rat brain
T1 sequence (Q8R431 whole entry): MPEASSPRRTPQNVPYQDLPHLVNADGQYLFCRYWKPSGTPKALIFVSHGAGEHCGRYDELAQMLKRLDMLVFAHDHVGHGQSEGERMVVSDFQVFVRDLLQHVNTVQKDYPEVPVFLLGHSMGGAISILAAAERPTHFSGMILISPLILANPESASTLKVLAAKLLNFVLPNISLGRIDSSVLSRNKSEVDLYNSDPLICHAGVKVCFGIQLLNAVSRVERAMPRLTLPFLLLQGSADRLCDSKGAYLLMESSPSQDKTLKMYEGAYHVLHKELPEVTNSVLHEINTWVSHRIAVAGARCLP

[1] = molecular target: T2, Monoglyceride lipase (Mus musculus) (UniProt O35678); assay: Inhibition of MAGL in C57B1/6J mouse brain membrane after 30 mins by competitive activity-based protein profiling method; format: cell membranes
T2 sequence (whole entry): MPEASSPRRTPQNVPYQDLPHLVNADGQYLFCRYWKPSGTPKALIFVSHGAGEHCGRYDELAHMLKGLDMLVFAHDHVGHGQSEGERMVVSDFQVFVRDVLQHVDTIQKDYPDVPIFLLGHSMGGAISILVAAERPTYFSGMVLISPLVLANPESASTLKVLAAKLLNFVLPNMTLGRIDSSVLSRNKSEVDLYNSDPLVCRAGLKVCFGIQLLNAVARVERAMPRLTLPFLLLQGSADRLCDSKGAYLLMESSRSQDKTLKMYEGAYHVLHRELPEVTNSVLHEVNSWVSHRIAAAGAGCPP
In short: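 Mouse brain membrane proteome (1 mg ml^-1 in PBS) preincubated 30 min at 37°C with inhibitor (1 nM-10 μM). FP-rhodamine then added (2 μM final) for 30 min at room temperature. Reaction quenched in SDS loading buffer, boiled 5 min at 90°C, resolved by SDS-PAGE and read by in-gel fluorescence.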

[2] = molecular target: T3, Monoacylglycerol lipase ABHD6 (Mus musculus) (UniProt Q8R2Y0); assay: Inhibition of ABHD6 in C57B1/6J mouse brain membrane after 30 mins by competitive activity-based protein profiling method; format: cell membranes
T3 sequence (whole entry): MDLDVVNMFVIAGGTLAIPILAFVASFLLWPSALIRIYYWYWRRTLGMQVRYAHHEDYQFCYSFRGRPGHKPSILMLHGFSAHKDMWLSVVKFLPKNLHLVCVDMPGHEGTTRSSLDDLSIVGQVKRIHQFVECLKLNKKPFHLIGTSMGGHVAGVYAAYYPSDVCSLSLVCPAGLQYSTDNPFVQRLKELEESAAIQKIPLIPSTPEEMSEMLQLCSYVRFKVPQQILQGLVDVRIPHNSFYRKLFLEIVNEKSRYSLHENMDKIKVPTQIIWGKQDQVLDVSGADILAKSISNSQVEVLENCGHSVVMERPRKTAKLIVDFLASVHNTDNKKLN
In short: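 Mouse brain membrane proteome at 1 mg ml^-1 in PBS was preincubated with inhibitor (1 nM-10 μM) for 30 min at 37°C. FP-rhodamine was then added at 2 μM final for 30 min at room temperature, followed by SDS-PAGE and in-gel fluorescence scanning.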

Row | SMILES | IC50 (Monoglyceride lipase) | inhibition [1] | inhibition [2]
1 | O=C(Nc1cccc(-c2ccccc2)c1)OC1CCCCC1 | 200 µM | – | –
2 | O=C(Oc1ccc([N+](=O)[O-])cc1)N1CCN(C(c2ccc(F)cc2)c2ccc(F)cc2)CC1 | – | Active | Active
3 | COc1ccc(C(c2ccc(OC)cc2)N2CCN(C(=O)Oc3ccc([N+](=O)[O-])cc3)CC2)cc1 | – | Active | Active
4 | COc1ccc(C(O)(c2ccc(OC)cc2)C2CCN(C(=O)Oc3ccc([N+](=O)[O-])cc3)CC2)cc1 | – | Active | –
5 | CN(Cc1cccc(-c2ccncc2)c1)C(=O)Oc1ccc([N+](=O)[O-])cc1 | – | Active | Active

Source: ChEMBL document CHEMBL1221219, “Selective blockade of 2-arachidonoylglycerol hydrolysis produces cannabinoid behavioral effects” (Nat Chem Biol, 2009)
